Active and inactive are the calls of the source. No cut-off for these calls is given here. Where a SMILES comes first, the peptide text is derived from it. [ ]: non-standard residue; d: D form. Arg(Me) = CNC(=N)NCCC[C@H](N)C(=O)O; azaGly = NNC(=O)O
How the values were obtained:
[1] = tested on: Rattus norvegicus; assay: Testosterone-suppressive activity in Crl:CD(SD) rat assessed as number of animal with plasma testosterone level below the limit of detection at 0.03 mol/hr, sc through osmotic pumps measured after 6 days by RIA; assay type: functional
[2] = Stability of the compound in aqueous solution assessed as residual ratio at pH 7 up to 2 weeks by HPLC analysis relative to initial level; assay type: physicochemical
Procedure, shortened: (§1)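 Peptides in aqueous solution at pH 1.2 (JP1, containing 10% acetonitrile), 3, 5 or 7 were kept in the dark at 37 °C for up to 2 weeks. Peptide remaining was quantified from HPLC peak area, with detection at 230–280 nm. The residual ratio (stability index) was expressed relative to the time-0 amount, taken as 100%.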

[3] = target: T1, KiSS-1 receptor (Rattus norvegicus, UniProt Q924U1); assay: Agonist activity at rat KISS1R transfected in CHO cells assessed as intracellular calcium flux after 24 hrs by functional FLIPR assay; assay type: cell-based
T1 sequence (Q924U1 whole entry): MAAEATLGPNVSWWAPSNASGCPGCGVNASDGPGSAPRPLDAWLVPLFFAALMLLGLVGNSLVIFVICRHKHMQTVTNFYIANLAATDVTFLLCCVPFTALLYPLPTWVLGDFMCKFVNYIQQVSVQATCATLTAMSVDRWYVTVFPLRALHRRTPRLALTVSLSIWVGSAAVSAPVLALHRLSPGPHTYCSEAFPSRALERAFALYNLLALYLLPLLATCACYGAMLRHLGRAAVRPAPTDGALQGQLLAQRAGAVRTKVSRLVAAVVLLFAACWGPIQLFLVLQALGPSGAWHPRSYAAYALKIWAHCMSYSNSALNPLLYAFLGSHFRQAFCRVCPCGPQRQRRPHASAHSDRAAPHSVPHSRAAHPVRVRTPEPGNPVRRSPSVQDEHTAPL

[4] = Mean residence time in Sprague-Dawley rat at 1 mg/kg, iv after 24 hrs by LC-MS/MS analysis; assay type: ADME, organism-based; design: dose 1 mg/kg, route intravenous; settings: in vivo
Procedure, shortened: (§2)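 Male Crl:CD(SD) rats (3 per group) got a single intravenous dose of 1 mg/kg. Blood was drawn at 5, 10, 15 and 30 min and at 1, 2, 4, 8 and 24 h. Plasma proteins were removed with 0.2% formic acid/methanol and acetonitrile, and the supernatant was treated with 0.4% formic acid. Peptide was quantified by LC-MS. Noncompartmental parameters were derived per rat, reported as mean ± SD (n = 3).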

[5] = AUC (0 to 24 hrs) in Sprague-Dawley rat at 1 mg/kg, iv after 24 hrs by LC-MS/MS analysis; assay type: ADME, organism-based; design: time < 24 hr, dose 1 mg/kg, route intravenous; settings: plasma; procedure, shortened: as §2
[6] = Total clearance in Sprague-Dawley rat at 1 mg/kg, iv after 24 hrs by LC-MS/MS analysis; assay type: ADME, organism-based; design: dose 1 mg/kg, route intravenous; settings: in vivo; procedure, shortened: as §2
[7] = tested on: Rattus norvegicus; assay: Testosterone-suppressive activity in Crl:CD(SD) rat assessed as number of animal with plasma testosterone level below the limit of detection […], sc through osmotic pumps measured after 6 days by RIA; assay type: functional
[8] = tested on: Rattus norvegicus; assay: Testosterone-suppressive activity in Crl:CD(SD) rat assessed as number of animal with plasma testosterone level below the limit of detection at 0.05 mol/hr, sc through osmotic pumps measured after 6 days by RIA; assay type: functional
[9] = target: T2, KiSS-1 receptor (Homo sapiens, UniProt Q969F8); assay: Displacement of radioligand from human KISS1R transfected in CHO cells; assay type: cell-based
T2 sequence (Q969F8 whole entry): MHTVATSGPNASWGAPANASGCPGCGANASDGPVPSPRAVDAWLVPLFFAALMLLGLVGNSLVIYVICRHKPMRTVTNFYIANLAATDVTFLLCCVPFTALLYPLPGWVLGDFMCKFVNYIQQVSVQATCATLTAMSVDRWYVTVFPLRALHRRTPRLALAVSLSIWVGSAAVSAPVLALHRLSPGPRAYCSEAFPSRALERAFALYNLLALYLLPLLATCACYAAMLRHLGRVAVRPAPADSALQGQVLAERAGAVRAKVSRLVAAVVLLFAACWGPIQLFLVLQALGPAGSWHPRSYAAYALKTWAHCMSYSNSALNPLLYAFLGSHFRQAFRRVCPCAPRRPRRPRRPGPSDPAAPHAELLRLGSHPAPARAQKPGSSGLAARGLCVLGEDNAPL
Procedure, shortened: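 Binding used membrane fractions prepared from CHO cells expressing recombinant human KISS1R.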

[10] = Stability of the compound in aqueous solution (JP1) assessed as residual ratio at pH 1.2 up to 2 weeks by HPLC analysis relative to initial level; assay type: physicochemical; procedure, shortened: as §1
[11] = Stability of the compound in aqueous solution (JP1) assessed as residual ratio at pH 1.2 up to 1 week by HPLC analysis relative to initial level; assay type: physicochemical; procedure, shortened: as §1
[12] = Stability of the compound in aqueous solution assessed as residual ratio at pH 3 up to 2 weeks by HPLC analysis relative to initial level; assay type: physicochemical; procedure, shortened: as §1
[13] = Stability of the compound in aqueous solution assessed as residual ratio at pH 3 up to 1 week by HPLC analysis relative to initial level; assay type: physicochemical; procedure, shortened: as §1
[14] = Mean residence time in Sprague-Dawley rat at 1 mg/kg, sc after 24 hrs by LC-MS/MS analysis; assay type: ADME, organism-based; design: dose 1 mg/kg, route subcutaneous; settings: in vivo
Procedure, shortened: (§3)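 Single subcutaneous dose of 1 mg/kg in male Crl:CD(SD) rats, n = 3 per group. Blood was sampled from 5 min to 24 h (5, 10, 15, 30 min; 1, 2, 4, 8, 24 h). Plasma was deproteinized with formic acid/methanol and acetonitrile, and peptide levels were measured by LC-MS. Noncompartmental analysis per animal gave Cmax, Tmax, AUC0-24h, MRT and BA; values are mean ± SD (n = 3).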

[15] = Stability of the compound in aqueous solution assessed as residual ratio at pH 7 up to 1 week by HPLC analysis relative to initial level; assay type: physicochemical; procedure, shortened: as §1
[16] = Tmax in Sprague-Dawley rat at 1 mg/kg, sc after 24 hrs by LC-MS/MS analysis; assay type: ADME, organism-based; design: dose 1 mg/kg, route subcutaneous; settings: in vivo; procedure, shortened: as §3
[17] = C5min in Sprague-Dawley rat at 1 mg/kg, iv after 5 mins by LC-MS/MS analysis; settings: in vivo, read-out: Cmin
[18] = AUC (0 to 24 hrs) in Sprague-Dawley rat at 1 mg/kg, sc after 24 hrs by LC-MS/MS analysis; assay type: ADME, organism-based; design: time < 24 hr, dose 1 mg/kg, route subcutaneous; settings: plasma; procedure, shortened: as §3
[19] = Stability of the compound in aqueous solution assessed as residual ratio at pH 5 up to 1 week by HPLC analysis relative to initial level; assay type: physicochemical; procedure, shortened: as §1
[20] = target: T1, KiSS-1 receptor; assay: Displacement of radioligand from rat KISS1R transfected in CHO cells; assay type: cell-based
[21] = tested on: Rattus norvegicus; assay: Testosterone-suppressive activity in Crl:CD(SD) rat assessed as plasma testosterone level below the limit of detection at 10 to 100 pmol/hr, sc continuous administration through osmotic pumps measured up to 1 week by RIA; assay type: functional, organism-based
Procedure, shortened: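 Peptide in 50% DMSO was diluted in distilled water to 10, 30 or 100 μM pump solutions, giving 10–100 pmol/h by subcutaneous ALZET osmotic pump in male Crl:CD(SD) rats (n = 5). Vehicle served as control. Plasma testosterone was measured by RIA after 1 or 4 weeks, with values below 0.04 ng/mL set to 0.04. Results are mean ± SD of five rats, tested by one-tailed Shirley–Williams test versus vehicle.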

[22] = Stability of the compound in aqueous solution assessed as residual ratio at pH 5 up to 2 weeks by HPLC analysis relative to initial level; assay type: physicochemical; procedure, shortened: as §1
[23] = target: T2, KiSS-1 receptor; assay: Agonist activity at human KISS1R transfected in CHO cells assessed as intracellular calcium flux after 24 hrs by functional FLIPR assay; assay type: cell-based
Procedure, shortened: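 CHO cells stably expressing human KISS1R were seeded at 15 000 cells/mL, cultured 24 h, then loaded with fluo-3 for 1 h at 37 °C in HBSS/HEPES (pH 7.4) with probenecid and FBS. Cells were washed in HBSS with 2.5 mM probenecid. Peptides came from 1 mM DMSO stocks diluted in buffer containing probenecid, 0.2% BSA and 0.1% CHAPS. Fluorescence was recorded on FLIPR for 3 min; peak counts over 0–180 s gave agonist activity.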

[24] = Volume of distribution at steady state in Sprague-Dawley rat at 1 mg/kg, iv after 24 hrs by LC-MS/MS analysis; assay type: ADME, organism-based; design: dose 1 mg/kg, route intravenous; settings: in vivo, read-out: Vdss; procedure, shortened: as §2
[25] = Cmax in Sprague-Dawley rat at 1 mg/kg, sc after 24 hrs by LC-MS/MS analysis; assay type: ADME, organism-based; design: dose 1 mg/kg, route subcutaneous; settings: in vivo; procedure, shortened: as §3
[26] = Bioavailability in Sprague-Dawley rat at 1 mg/kg, sc after 24 hrs by LC-MS/MS analysis; assay type: ADME, organism-based; settings: in vivo; procedure, shortened: as §3
[27] = tested on: Rattus norvegicus; assay: Testosterone-suppressive activity in Crl:CD(SD) rat assessed as number of animal with plasma testosterone level below the limit of detection at 0.1 nmol/hr, sc through osmotic pumps measured after 6 days by RIA; assay type: functional
Procedure, shortened: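 Peptide was dissolved in distilled water or 50% DMSO as 0.1–2 mM pump solutions and delivered by ALZET osmotic pumps implanted subcutaneously in the back of 9-week-old male Crl:CD(SD) rats (n = 5) under ether. Controls received distilled-water pumps. After 6 days, rats were decapitated and plasma was recovered with aprotinin/EDTA. Testosterone was measured by RIA, and the number of rats below the detection limit (0.04 ng/mL) was counted.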

[28] = tested on: Rattus norvegicus; assay: Stimulation of testosterone release in Crl:CD(SD) rat assessed as testosterone AUC (0 to 4 hrs) at 0.01 to 1 nmol/kg, sc single dose; assay type: functional, organism-based
[29] = organism: Canis familiaris; assay: Toxicity in dog; assay type: organism-based, Canis lupus familiaris; settings: in vivo
[30] = organism: Rattus norvegicus; assay: Toxicity in rat; assay type: organism-based; settings: in vivo
[31] = tested on: Rattus norvegicus; assay: Stimulation of LH release in Crl:CD(SD) rat assessed as LH AUC (0 to 4 hrs) at 0.01 to 1 nmol/kg, sc single dose relative to metastin; assay type: functional

Row | Structure (SMILES) | Activity [1] [%] | remaining at 336 h [2] [%] | EC50 [3] [nM] | MRT [4] [min] | AUC(0-t) at 24 h [5] [ng·h/mL] | clearance [6] [mL/min/kg] | Activity [7] [animals] | Activity [8] [%] | Ki [9] [nM] | remaining at 336 h [10] [%] | remaining at 168 h [11] [%] | remaining at 336 h [12] [%] | remaining at 168 h [13] [%] | MRT [14] [min] | remaining at 168 h [15] [%] | Tmax [16] [min] | concentration at 5 min [17] [ng/mL] | AUC(0-t) at 24 h [18] [ng·h/mL] | Ki [20] [nM] | EC50 [23] [nM] | also measured
1 | CNC(=N)NCCC[C@H](NC(=O)[C@H](CC(C)C)NC(=O)NNC(=O)[C@H](Cc1ccccc1)NC(=O)[C@@H](NC(=O)[C@H](CC(N)=O)NC(=O)[C@@H](Cc1c[nH]c2ccccc12)NC(=O)[C@@H](Cc1ccc(O)cc1)NC(C)=O)[C@@H](C)O)C(=O)N[C@@H](Cc1ccccc1)C(N)=O | 4 | 67.6 | 3.9 | 26.4 | 497 | 34.5 | 0 | 5 | 0.038 | 22.3 | 50.6 | 95 | 97.5 | 52.8 | 84.5 | 25.2 | 1450 | 144 | 0.087 | 0.94 | remaining at 168 h [19]: 98.1%; inhibition [21]: Active; remaining at 336 h [22]: 96.3%; Vd [24]: 0.896 L/kg; Cmax [25]: 114 ng/mL; bioavailability [26]: 28.9%
2 | CCCC(=O)N[C@H](Cc1ccc(O)cc1)C(=O)N[C@H](Cc1c[nH]c2ccccc12)C(=O)N[C@@H](CC(N)=O)C(=O)N[C@H](C(=O)N[C@@H](Cc1ccccc1)C(=O)NNC(=O)N[C@@H](CC(C)C)C(=O)N[C@@H](CCCNC(=N)NC)C(=O)N[C@@H](Cc1c[nH]c2ccccc12)C(N)=O)[C@@H](C)O | 0 |  | 3.7 |  |  |  |  |  |  |  |  |  |  |  |  |  |  |  | 0.11 | 0.8 | Activity [27]: 3 rats (n = 5)
3 | CNC(=N)NCCC[C@H](NC(=O)[C@H](CC(C)C)NC(=O)NNC(=O)[C@H](Cc1ccccc1)NC(=O)[C@@H](NC(=O)[C@H](CC(N)=O)NC(=O)[C@@H](Cc1c[nH]c2ccccc12)NC(=O)[C@@H](Cc1ccc(O)cc1)NC(C)=O)[C@@H](C)O)C(=O)N[C@@H](Cc1c[nH]c2ccccc12)C(N)=O (Ac-[dY][dW]NTF[azaGly]L[Arg(Me)]W-NH2) | 4 | 66.4 | 1.3 | 41.4 | 1220 | 13.7 | 0 | 5 | 0.036 | 28.8 | 55.6 | 95.6 | 97.7 | 51.6 | 79.7 | 11.4 | 2510 | 115 | 0.069 | 0.33 | Activity [28]: Active; Activity [29]: Non-toxic; remaining at 168 h [19]: 95.9%; inhibition [21]: Active; remaining at 336 h [22]: 93.6%; Vd [24]: 0.562 L/kg; Activity [30]: Non-toxic; fold change (FC) [31]: 100; Cmax [25]: 100 ng/mL; bioavailability [26]: 9.4%
